For 38 molecules, Ratio and Ki results are on record in ChEMBL document CHEMBL1132940, “Pharmacophore/receptor models for GABA(A)/BzR subtypes (alpha1beta3gamma2, alpha5beta3gamma2, and alpha6beta3gamma2) via a comprehensive ligand-mapping approach” (J Med Chem, 2000).

Assay [1] can be described thus: Selectivity ratio of alpha1 beta-3 gamma2 GABA A / BzR and alpha5 beta-3 gamma2 GABA A / BzR.
Assay [2] has as its target T1, GABA-A receptor; alpha-5/beta-3/gamma-2 (Homo sapiens, UniProt P18507+P28472+P31644).
T1 sequence (P18507 whole entry): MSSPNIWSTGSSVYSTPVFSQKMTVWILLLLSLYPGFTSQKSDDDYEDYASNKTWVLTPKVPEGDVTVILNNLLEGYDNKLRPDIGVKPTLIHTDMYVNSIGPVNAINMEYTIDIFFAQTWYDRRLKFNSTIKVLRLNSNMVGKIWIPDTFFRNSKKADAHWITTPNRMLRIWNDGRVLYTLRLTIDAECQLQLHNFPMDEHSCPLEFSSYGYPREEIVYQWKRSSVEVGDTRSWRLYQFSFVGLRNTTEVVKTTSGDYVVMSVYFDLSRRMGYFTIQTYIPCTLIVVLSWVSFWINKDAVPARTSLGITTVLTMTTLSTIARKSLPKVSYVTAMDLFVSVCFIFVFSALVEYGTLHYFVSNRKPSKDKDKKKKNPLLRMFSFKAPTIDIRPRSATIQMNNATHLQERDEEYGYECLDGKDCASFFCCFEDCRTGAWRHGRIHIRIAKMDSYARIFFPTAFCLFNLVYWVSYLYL
T1 sequence (P28472 whole entry): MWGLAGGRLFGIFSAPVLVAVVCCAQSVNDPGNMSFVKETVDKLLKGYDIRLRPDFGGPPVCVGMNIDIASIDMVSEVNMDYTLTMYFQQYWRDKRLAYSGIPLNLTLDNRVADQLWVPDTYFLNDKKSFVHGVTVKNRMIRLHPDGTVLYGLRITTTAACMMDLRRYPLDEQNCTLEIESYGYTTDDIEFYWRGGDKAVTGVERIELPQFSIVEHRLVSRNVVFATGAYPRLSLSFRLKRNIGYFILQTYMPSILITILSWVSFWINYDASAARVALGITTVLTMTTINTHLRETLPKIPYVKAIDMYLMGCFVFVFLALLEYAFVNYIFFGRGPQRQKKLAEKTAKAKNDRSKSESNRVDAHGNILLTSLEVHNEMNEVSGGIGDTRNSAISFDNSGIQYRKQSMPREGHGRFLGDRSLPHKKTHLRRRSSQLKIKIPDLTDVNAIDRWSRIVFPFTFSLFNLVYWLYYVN
T1 sequence (P31644 whole entry): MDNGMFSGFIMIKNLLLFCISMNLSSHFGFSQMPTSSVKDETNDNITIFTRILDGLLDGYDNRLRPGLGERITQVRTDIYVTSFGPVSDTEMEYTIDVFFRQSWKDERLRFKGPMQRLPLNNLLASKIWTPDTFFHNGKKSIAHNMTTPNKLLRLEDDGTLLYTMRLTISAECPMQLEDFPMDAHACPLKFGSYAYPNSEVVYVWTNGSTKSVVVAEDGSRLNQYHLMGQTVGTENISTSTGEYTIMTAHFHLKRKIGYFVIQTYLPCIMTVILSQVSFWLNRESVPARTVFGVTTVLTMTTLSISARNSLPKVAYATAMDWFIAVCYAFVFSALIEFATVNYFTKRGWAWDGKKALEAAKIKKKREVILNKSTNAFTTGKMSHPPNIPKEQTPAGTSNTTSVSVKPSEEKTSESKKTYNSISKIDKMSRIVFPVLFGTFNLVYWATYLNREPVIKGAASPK
Kind of assay: Binding affinity for human recombinant gamma-aminobutyric-acid (GABA) A receptor alpha-5-beta-3-gamma-2. In kind it is protein-complex assay.

Assay [3] deals with T2, GABA-A receptor; alpha-3/beta-3/gamma-2 (Homo sapiens, UniProt P18507+P28472+P34903).
T2 sequence (P18507 whole entry): T1 sequence (P18507 whole entry)
T2 sequence (P28472 whole entry): T1 sequence (P28472 whole entry)
T2 sequence (P34903 whole entry): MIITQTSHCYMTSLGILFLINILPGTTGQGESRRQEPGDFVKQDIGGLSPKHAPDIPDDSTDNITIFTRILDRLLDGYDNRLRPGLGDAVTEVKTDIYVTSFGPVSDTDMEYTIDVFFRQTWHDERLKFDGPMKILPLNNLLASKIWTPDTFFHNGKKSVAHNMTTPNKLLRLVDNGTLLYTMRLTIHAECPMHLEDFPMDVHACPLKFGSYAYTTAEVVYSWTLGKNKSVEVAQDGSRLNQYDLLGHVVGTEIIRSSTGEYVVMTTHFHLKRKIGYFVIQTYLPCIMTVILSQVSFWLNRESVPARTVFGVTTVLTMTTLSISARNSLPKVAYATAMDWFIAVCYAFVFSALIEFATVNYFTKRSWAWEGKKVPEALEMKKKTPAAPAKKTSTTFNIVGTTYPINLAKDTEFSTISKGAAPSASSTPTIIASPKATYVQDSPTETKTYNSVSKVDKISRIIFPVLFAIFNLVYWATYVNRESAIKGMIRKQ
Put plainly: Binding affinity for human recombinant gamma-aminobutyric-acid (GABA) A receptor alpha-3-beta-3-gamma-2. In kind it is protein-complex assay.

Assay [4] concerns the target GABA-A receptor; alpha-6/beta-3/gamma-2 (Homo sapiens, UniProt P18507+P28472+Q16445). Kind of assay: Binding affinity for human recombinant gamma-aminobutyric-acid (GABA) A receptor alpha-6-beta-3-gamma-2. In kind it is protein-complex assay. The method, boiled down:
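Ltk⁻ cells expressing human α6β3γ2 were harvested by scraping into PBS, centrifuged at 3000g and resuspended in 10 mM KH₂PO₄/100 mM KCl (pH 7.4). Incubation was 1 h at 4 °C with filter harvest and scintillation counting.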

Sequence of GABA-A receptor; alpha-6/beta-3/gamma-2 (Q16445 whole entry, one chain of several): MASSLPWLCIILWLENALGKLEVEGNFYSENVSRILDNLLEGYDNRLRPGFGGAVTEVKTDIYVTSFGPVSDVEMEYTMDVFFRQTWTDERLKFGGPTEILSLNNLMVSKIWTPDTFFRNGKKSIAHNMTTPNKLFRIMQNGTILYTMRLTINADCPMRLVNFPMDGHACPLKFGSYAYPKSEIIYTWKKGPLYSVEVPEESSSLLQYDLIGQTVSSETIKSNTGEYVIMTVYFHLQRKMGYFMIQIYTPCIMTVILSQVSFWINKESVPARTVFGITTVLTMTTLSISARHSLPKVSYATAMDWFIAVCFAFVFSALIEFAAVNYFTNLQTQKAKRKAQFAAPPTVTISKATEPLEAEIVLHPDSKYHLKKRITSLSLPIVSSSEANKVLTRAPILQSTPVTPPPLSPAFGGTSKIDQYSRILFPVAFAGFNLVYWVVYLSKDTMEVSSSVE

As to `CCOC(=O)c1ncn2c1CN(C)C(=O)c1cc(Cl)ccc1-2`, the Ratio in assay [1] was found to be 8. Turning to `CCOC(=O)c1ncn2c1CN(C)C(=O)c1cc(CC)ccc1-2`, the Ratio in assay [1] worked out at 13.6. For `CC(C)N(Cc1ncn2c1CN(C)C(=O)c1cc(Cl)ccc1-2)C(C)C`, the Ratio in assay [1] came to 3.2.

Take `CCCCCc1ncn2c1CN(C)C(=O)c1cc(Cl)ccc1-2`: the Ratio in assay [1] was 5.6.

`CC(=O)c1ncn2c1CN(C)C(=O)c1cc(Cl)ccc1-2`: in assay [1], the Ratio came out at 6.7.

Regarding `CCOC(=O)c1ncn2c1CN(C)C(=O)c1cc(C#C[Si](C)(C)C)ccc1-2`, the Ratio in assay [1] was 24.2. With `C#Cc1ccc2c(c1)C(=O)N1CCC[C@H]1c1c(-c3nc(C(C)C)no3)ncn1-2`, in assay [1], the Ratio is 15. Consider `CCOc1cc2c(cn1)[nH]c1ccccc12`, for which the results for the Ki in assay [2] and in assay [3] were 826 nM and 28.2 nM, respectively.

Take `CN1Cc2c(C(=O)OC(C)(C)C)ncn2-c2ccc(N=C=S)cc2C1=O`: in assay [1], the Ratio came out at 6.8. As to `CCc1ncn2c1CN(C)C(=O)c1cc(Cl)ccc1-2`, the Ratio in assay [1] came out at 2.2.

`CN1Cc2c(C(=O)OCC3CC3)ncn2-c2ccc(Cl)cc2C1=O`: in assay [1], the Ratio stood at 1.7. Take `C#Cc1ccc2c(c1)C(=O)N1CC[C@H]1c1c(-c3nc(C(C)C)no3)ncn1-2`: the Ratio in assay [1] came out at 18.

For the molecule `C#Cc1ccc2c(c1)C(=O)N(C)Cc1c(C(=O)OC(C)(C)C)ncn1-2`, the Ratio in assay [1] came to 67.3. Still for that read-out and setting: the result for `CCN(CC)Cc1ncn2c1CN(C)C(=O)c1cc(Cl)ccc1-2` reads 3.2. `COCc1c(C(=O)OC(C)C)ncc2[nH]c3ccc(OCc4ccccc4)cc3c12` [ABECARNIL]: the Ki in assay [4] was more than 1000 nM. `CCCOc1ccc2[nH]c3cnc(OCCC)c(COC)c3c2c1`: the Ki in assay [4] is more than 1000 nM. As for `CCOC(=O)c1ncn2c1[C@@H]1CCN1C(=O)c1cc(Br)ccc1-2`, the Ratio in assay [1] amounted to 56. Take `CN1Cc2c(C(=O)OC(C)(C)C)ncn2-c2ccc(C#CC[Si](C)(C)C)cc2C1=O`: in assay [1], the Ratio worked out at 12. For the molecule `CCCCC(=O)c1ncn2c1CN(C)C(=O)c1cc(Cl)ccc1-2`, the Ratio in assay [1] was 9.6.

Regarding `C=Cc1ccc2c(c1)C(=O)N(C)Cc1c(C(=O)OCC)ncn1-2`, the Ratio in assay [1] came to 20.8. Turning to `CN1Cc2c(C(=O)OC(C)(C)C)ncn2-c2ccc(Cl)cc2C1=O`, the Ratio in assay [1] was 26.6. On to `CCOC(=O)c1ncn2c1[C@@H]1CCCN1C(=O)c1cc(C#C[Si](C)(C)C)ccc1-2`, for which the Ratio in assay [1] worked out at 50. Regarding `C#Cc1ccc2c(c1)C(=O)N1CCC[C@H]1c1c(-c3nc(C)no3)ncn1-2`, the Ratio in assay [1] stood at 24.

On to `CN1Cc2c(C(=O)OC(C)(C)C)ncn2-c2ccc([N+](=O)[O-])cc2C1=O`, for which, in assay [1], the Ratio amounted to 3.7. `CN1Cc2c(C(=O)OC(C)(C)C)ncn2-c2ccc(O)cc2C1=O`: the Ratio in assay [1] was determined as 10.7. On to `CCOC(=O)c1ncn2c1[C@@H]1CCCN1C(=O)c1cc(Br)ccc1-2`, for which the Ratio in assay [1] was determined as 49. As to `CN1Cc2c(C(=O)OC(C)(C)C)ncn2-c2ccc(I)cc2C1=O`, the Ratio in assay [1] stood at 25.5. The same measure, in the same setting: as for `CN1Cc2c(CCl)ncn2-c2ccc(Cl)cc2C1=O`, the figure is more than 10.5; as for `C#Cc1ccc2c(c1)C(=O)N(C)Cc1c(C(=O)OCC)ncn1-2`, 58. Regarding `COCc1ncn2c1CN(C)C(=O)c1cc(Cl)ccc1-2`, in assay [1], the Ratio is more than 7.7. In the case of `C#Cc1ccc2c(c1)C(=O)N1CC[C@H]1c1c(C(=O)OCC)ncn1-2`, the Ratio in assay [1] turned out to be 57.

Consider `CN1Cc2c(C(=O)OC(C)(C)C)ncn2-c2ccc(N3CCCC3)cc2C1=O`, for which the Ratio in assay [1] was 0.63. For `CN1Cc2c(C(=O)OC(C)(C)C)ncn2-c2ccc(C#C[Si](C)(C)C)cc2C1=O`, the Ratio in assay [1] was determined as 75.5. `CN1Cc2c(C(=O)OC(C)(C)C)ncn2-c2ccc(Br)cc2C1=O`: in assay [1], the Ratio was determined as 24.3.

Regarding `CCOC(=O)c1ncn2c1CN(C)C(=O)c1cc(Br)ccc1-2`, the Ratio in assay [1] worked out at 3.7. In the case of `C#Cc1ccc2c(c1)C(=O)N1CC[C@H]1c1c(-c3nc(CC)no3)ncn1-2`, the Ratio in assay [1] turned out to be 17. `CN1C(=O)CN=C(c2ccccc2)c2cc(Cl)ccc21` [DIAZEPAM]: in assay [4], the Ki is more than 3000 nM.

`CCOC(=O)c1ncn2c1CN(C)C(=O)c1cc(N=[N+]=[N-])ccc1-2` [Ro-154513]: the inhibitory constant (Ki) in assay [2] stood at 0.3 nM.

As usually defined, the Ki is the dissociation constant of the complex between target and ligand, obtained from inhibition or displacement.
